The results in this text go back to ChEMBL document CHEMBL4765424 (Eur J Med Chem, 2020).

One may read the inhibition as how much of the control response was suppressed. A lower inhibition goes with a response near the control. Usually IC50 stands for the midpoint of a concentration-inhibition curve.

The first test concerns Severe acute respiratory syndrome coronavirus 2. Put plainly: Inhibition of SARS CoV2 C-terminal His6-tagged 3CL protease expressed in Escherichia coli BL21 DE3 at 50 uM using Thr-Ser-Ala-Val-Leu-Gln-pNA as substrate preincubated for 30 mins followed by substrate addition and measured for 20 mins by colorimetric method relative to control. Conditions: time 50.0 min. The method, boiled down: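 Recombinant SARS-CoV-2 3CLpro comes from a synthetic full-length gene expressed in E. coli and purified. The enzyme was preincubated with compound for 30 min at room temperature in 40 mM PBS, 100 mM NaCl, 1 mM EDTA, 0.1% Triton, pH 7.3. TSAVLQ-pNA was then added to 200 μM final. A390 was read every 30 s for 20 min. Line 1 is percent inhibition at 50 μM. IC50s were fitted with a Hill1 function.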
`CCCCN1C(=O)C(=O)c2cc(C(=O)ON3C(=O)CCC3=O)ccc21` showed an inhibition of 47%.
Same read-out and setting: to `COC(=O)c1ccc2c(c1)C(=O)C(=O)N2Cc1ccccc1` belongs 45%.
With `COC(=O)c1ccc2c(c1)C(=O)C(=O)N2C`, the inhibition was 53%.
The same measure, in the same setting: with `CCCCN1C(=O)C(=O)c2cc(C(=O)O)ccc21` the figure was less than 25%; with `O=C1C(=O)N(CN2CCOCC2)c2ccc(F)cc21`, less than 25%; with `O=C1C(=O)N(CO)c2ccccc21`, less than 25%.
As to `O=C1C(=O)N(CN2CCOCC2)c2ccc(Cl)cc21`, the inhibition is less than 25%.
Still for that read-out and setting: with `O=C(O)c1ccc2c(c1)C(=O)C(=O)N2Cc1ccc2ccccc2c1` the figure was 32%.
Still for that read-out and setting: with `CCCN1C(=O)C(=O)c2cc(I)ccc21` the figure was 51%; with `CN1C(=O)C(=O)c2cc(C(=O)O)ccc21`, less than 25%.
On the same count and under the same terms, to `CCCN1C(=O)C(=O)c2cc(C(=O)OC)ccc21` belongs 53%.
With `CN1C(=O)C(=O)c2cc(C(=O)ON3C(=O)CCC3=O)ccc21`, the inhibition was 45%.
The molecule `O=C(O)c1ccc2c(c1)C(=O)C(=O)N2Cc1ccccc1` gave an inhibition of less than 25%.
For `O=C1C(=O)N(CN2CCOCC2)c2ccc([N+](=O)[O-])cc21`, the inhibition is less than 25%.
On the same count and under the same terms, to `COC(=O)c1ccc2c(c1)C(=O)C(=O)N2CN1CCOCC1` belongs 32%; to `CCCCN1C(=O)C(=O)c2cc(C(=O)OC)ccc21`, 42%.
The same measure, in the same setting: with `O=C1C(=O)N(CN2CCCCC2)c2ccc(F)cc21` the figure was less than 25%; with `CCCN1C(=O)C(=O)c2cc(C(=O)O)ccc21`, less than 25%; with `CN1C(=O)C(=O)c2cc(I)ccc21`, 25%.
The same measure, in the same setting: to `O=C1C(=O)N(CN2CCOCC2)c2ccccc21` belongs less than 25%.

Test system in the next test: not listed separately
Put plainly: Inhibition of SARS CoV2 C-terminal His6-tagged 3CL protease expressed in Escherichia coli BL21 DE3 using Thr-Ser-Ala-Val-Leu-Gln-pNA as substrate preincubated for 30 mins followed by substrate addition and measured for 20 mins by colorimetric method. Also noted: species or system Severe acute respiratory syndrome coronavirus 2.
Settings: not given
`O=C(ON1C(=O)CCC1=O)c1ccc2c(c1)C(=O)C(=O)N2Cc1ccccc1` displayed an IC50 of 15.5 µM.
The same measure, in the same setting: to `NC(=O)c1ccc2c(c1)C(=O)C(=O)N2Cc1cc2ccccc2s1` belongs 0.053 µM; to `NC(=O)c1ccc2c(c1)C(=O)C(=O)N2Cc1ccc2cc(Br)ccc2c1`, 0.047 µM; to `NC(=O)c1ccc2c(c1)C(=O)C(=O)N2Cc1ccc2ccccc2c1`, 0.045 µM.
Regarding `CCCN1C(=O)C(=O)c2cc(C(N)=O)ccc21`, the IC50 was 10.2 µM. This IC50 is about 230-fold higher than that of the molecule before.
Same read-out and setting: with `CCCCN1C(=O)C(=O)c2cc(I)ccc21` the figure was 41.8 µM; with `NC(=O)c1ccc2c(c1)C(=O)C(=O)N2Cc1ccc2cc(-c3ccccc3)ccc2c1`, 24.9 µM; with `CCCCN1C(=O)C(=O)c2cc(C(N)=O)ccc21`, 17.8 µM.
The same measure, in the same setting: with `NC(=O)Cc1ccc2c(c1)C(=O)C(=O)N2Cc1ccc2ccccc2c1` the figure was 39.2 µM.
